Activity calls are given as the source filed them. No cut-off for these calls is given here.
Tests used:
[1] = Inhibition of TEM1 (unknown origin) expressed in Escherichia coli BL21 DE3 assessed as K2/Ki ratio using nitrocefin as substrate by spectrophotometry
Method in brief: (§1)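 His-tagged enzymes expressed in E. coli BL21(DE3) (IPTG 0.5 mM, 16°C, 18 h), purified by Ni-NTA and size exclusion in 25 mM Tris-HCl pH 7.5, 300 mM NaCl. Carbamoylation k2/Ki from progress curves, reporter nitrocefin 100 μM, 20°C, 100 mM MES pH 6.4; inhibitor up to 100 μM; ≥6 curves, ≥2 independent experiments.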

Escherichia coli [2] = assay: Antibacterial activity against Escherichia coli Top10 assessed as cefamandole MIC by CLSI protocol based method (reference value: 2 ug/ml); assay type: functional
Method in brief: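 Broth microdilution in cation-adjusted Mueller-Hinton broth following CLSI. Strain carries a β-lactamase gene cloned in pTRC-99k (kanamycin marker); preculture in BHI with IPTG (500 μM) and kanamycin (50 μg/ml); IPTG (500 μM) also in plates to induce enzyme. β-Lactam MIC read with or without inhibitor at fixed 15 μM (4 μg/ml for avibactam; clavulanate 4 μg/ml). Median of five biological repeats from two independent experiments.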

Escherichia coli [3] = assay: Antibacterial activity against Escherichia coli Top10 harboring TEM1 assessed as cefamandole MIC by CLSI protocol based method (reference value: 2048 ug/ml); assay type: functional
[4] = Inhibition of KPC-2 (unknown origin) expressed in Escherichia coli BL21 DE3 assessed as K2/Ki ratio using nitrocefin as substrate by spectrophotometry; method in brief: as §1
Escherichia coli [5] = assay: Antibacterial activity against Escherichia coli Top10 without harboring KPC-2 assessed as aztreonam MIC by CLSI protocol based method (reference value: 0.5 ug/ml); assay type: functional
Escherichia coli [6] = assay: Antibacterial activity against Escherichia coli Top10 harboring KPC-2 assessed as aztreonam MIC by CLSI protocol based method (reference value: 2048 ug/ml); assay type: functional
Enterobacter cloacae [7] = assay: Inhibition of Enterobacter cloacae CTX-M-15 expressed in Escherichia coli BL21 DE3 assessed as K2/Ki ratio using nitrocefin as substrate by spectrophotometry; method in brief: as §1
Escherichia coli [8] = assay: Antibacterial activity against Escherichia coli Top10 without harboring CTX-M-15 assessed as amoxicillin MIC by CLSI protocol based method (reference value: 8 ug/ml); assay type: functional
Enterobacter cloacae [9] = assay: Inhibition of Enterobacter cloacae AmpC expressed in Escherichia coli BL21 DE3 assessed as K2/Ki ratio using nitrocefin as substrate by spectrophotometry; method in brief: as §1
Escherichia coli [10] = assay: Antibacterial activity against Escherichia coli Top10 without harboring AmpC assessed as cefotaxime MIC by CLSI protocol based method (reference value: 0.125 ug/ml); assay type: functional
Escherichia coli [11] = assay: Antibacterial activity against Escherichia coli Top10 harboring AmpC assessed as cefotaxime MIC by CLSI protocol based method (reference value: 256 ug/ml); assay type: functional
[12] = Inhibition of OXA-48 expressed in Escherichia coli BL21 DE3 assessed as K2/Ki ratio using CENTA as substrate by spectrophotometry
Method in brief: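 OXA-48 expressed in E. coli BL21(DE3) (IPTG 0.5 mM, 16°C, 18 h), purified by Ni-NTA and size exclusion. Carbamoylation k2/Ki by spectrophotometric progress curves with CENTA 100 μM as reporter, 20°C, 100 mM MES pH 6.4; inhibitor up to 100 μM; ≥6 curves from ≥2 independent experiments.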

Escherichia coli [13] = assay: Antibacterial activity against Escherichia coli Top10 without harboring OXA-48 assessed as ertapenem MIC by CLSI protocol based method (reference value: < 0.03 ug/ml); assay type: functional
Escherichia coli [14] = assay: Antibacterial activity against Escherichia coli Top10 harboring OXA-48 assessed as ertapenem MIC by CLSI protocol based method (reference value: 8 ug/ml); assay type: functional
Escherichia coli [15] = assay: Antibacterial activity against Escherichia coli Top10 harboring CTX-M-15 assessed as amoxicillin MIC by CLSI protocol based method (reference value: 2048 ug/ml); assay type: functional

SMILES | Ratio [1] | MIC (Escherichia coli [2]) | MIC (Escherichia coli [3]) | Ratio [4] | MIC (Escherichia coli [5]) | MIC (Escherichia coli [6]) | Ratio (Enterobacter cloacae [7]) | MIC (Escherichia coli [8]) | Ratio (Enterobacter cloacae [9]) | MIC (Escherichia coli [10]) | MIC (Escherichia coli [11]) | Ratio [12] | MIC (Escherichia coli [13]) | MIC (Escherichia coli [14]) | MIC (Escherichia coli [15])
O=C(O)CCc1cn(C[C@@H]2CC[C@@H]3CN2C(=O)N3OS(=O)(=O)[O-])nn1.[Na+] | 720 M⁻¹ s⁻¹ | 2 µg/mL | 32 µg/mL | 70 M⁻¹ s⁻¹ | 0.25 µg/mL | 256 µg/mL | 110 M⁻¹ s⁻¹ | 2 µg/mL | 99 M⁻¹ s⁻¹ | 0.25 µg/mL | 64 µg/mL | inactive | < 0.03 µg/mL | 8 µg/mL | 
O=C1N2C[C@@H](CC[C@H]2Cn2cc(-c3cccnc3)nn2)N1OS(=O)(=O)[O-].[Na+] | 1400 M⁻¹ s⁻¹ | 2 µg/mL | 8 µg/mL | 550 M⁻¹ s⁻¹ | 0.25 µg/mL | 32 µg/mL | 1700 M⁻¹ s⁻¹ | 2 µg/mL | 85 M⁻¹ s⁻¹ | 0.125 µg/mL | 128 µg/mL | inactive | < 0.03 µg/mL | 8 µg/mL | 32 µg/mL
CC(C)(C)OC(=O)NCCC(=O)Nc1ccc(-c2cn(C[C@@H]3CC[C@@H]4CN3C(=O)N4OS(=O)(=O)[O-])nn2)cc1.[Na+] | 3700 M⁻¹ s⁻¹ | 2 µg/mL | 256 µg/mL | 1100 M⁻¹ s⁻¹ | 0.5 µg/mL | 512 µg/mL | 2400 M⁻¹ s⁻¹ | 8 µg/mL | 180 M⁻¹ s⁻¹ | 0.125 µg/mL | 128 µg/mL | 150 M⁻¹ s⁻¹ | < 0.03 µg/mL | 16 µg/mL | 768 µg/mL
C[Si](C)(C)c1cn(C[C@@H]2CC[C@@H]3CN2C(=O)N3OS(=O)(=O)[O-])nn1.[Na+] | 370 M⁻¹ s⁻¹ | 2 µg/mL | 64 µg/mL | 97 M⁻¹ s⁻¹ | 0.5 µg/mL | 512 µg/mL | 400 M⁻¹ s⁻¹ | 8 µg/mL | 24 M⁻¹ s⁻¹ | 0.125 µg/mL | 64 µg/mL | inactive | < 0.03 µg/mL | 16 µg/mL | 1020 µg/mL
CC(C)(C)OC(=O)NCc1cn(C[C@@H]2CC[C@@H]3CN2C(=O)N3OS(=O)(=O)[O-])nn1.[Na+] | 2800 M⁻¹ s⁻¹ | 2 µg/mL | 128 µg/mL | 540 M⁻¹ s⁻¹ | 0.25 µg/mL | 512 µg/mL | 130 M⁻¹ s⁻¹ | 8 µg/mL | 51 M⁻¹ s⁻¹ | 0.125 µg/mL | 128 µg/mL | 210 M⁻¹ s⁻¹ | < 0.03 µg/mL | 16 µg/mL | 1020 µg/mL
NCCC(=O)Nc1ccc(-c2cn(C[C@@H]3CC[C@@H]4CN3C(=O)N4OS(=O)(=O)O)nn2)cc1.O=C(O)C(F)(F)F | 940 M⁻¹ s⁻¹ | 2 µg/mL | 32 µg/mL | 180 M⁻¹ s⁻¹ | 0.25 µg/mL | 64 µg/mL | 150 M⁻¹ s⁻¹ | 4 µg/mL | 28 M⁻¹ s⁻¹ | 0.25 µg/mL | 64 µg/mL | inactive | < 0.03 µg/mL | 4 µg/mL | 128 µg/mL
O=C(O)C(F)(F)F.O=C1N2C[C@@H](CC[C@H]2Cn2cc(C3CCNCC3)nn2)N1OS(=O)(=O)O | 3600 M⁻¹ s⁻¹ | 2 µg/mL | 4 µg/mL | 340 M⁻¹ s⁻¹ | 0.25 µg/mL | 32 µg/mL | 350 M⁻¹ s⁻¹ | 4 µg/mL | 26 M⁻¹ s⁻¹ | 0.125 µg/mL | 128 µg/mL | inactive | < 0.03 µg/mL | 8 µg/mL | 64 µg/mL
NCc1cn(C[C@@H]2CC[C@@H]3CN2C(=O)N3OS(=O)(=O)O)nn1.O=C(O)C(F)(F)F | 3100 M⁻¹ s⁻¹ | 4 µg/mL | 4 µg/mL | 120 M⁻¹ s⁻¹ | 0.25 µg/mL | 32 µg/mL | 88 M⁻¹ s⁻¹ | 4 µg/mL | 16 M⁻¹ s⁻¹ | 0.125 µg/mL | 128 µg/mL | inactive | < 0.03 µg/mL | 8 µg/mL | 128 µg/mL

From ChEMBL document CHEMBL4342503, “Diazabicyclooctane Functionalization for Inhibition of β-Lactamases from Enterobacteria” (2020)
